Values after ≈ are worked out from the molar mass of the structure shown.
How the values were obtained:
Haemophilus influenzae [1] = test: In vitro antimicrobial activity against aerobic bacteria Haemophilus influenzae 76; format: functional
Haemophilus influenzae [2] = test: In vitro antimicrobial activity against aerobic bacteria Haemophilus influenzae MX366,; format: functional
Haemophilus influenzae [3] = test: In vitro antimicrobial activity against Haemophilus influenzae.; format: functional
Mus musculus [4] = test: Peripheral plasma levels in mice after oral administration of 100 mg/kg dose for 4 hr; format: functional, organism-based; design: dose 100 mg/kg
Summary of the method: (§1)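 Mice were given the compound orally and sampled for peripheral plasma at each time point. Plasma was assayed microbiologically against Micrococcus luteus seeded in Antibiotic Medium 1. Inhibition zone sizes were read, and concentrations were calculated from each compound's own standard curve. Each value is the mean of five mice per time point.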

Mus musculus [5] = test: Peripheral plasma levels in mice after oral administration of 100 mg/kg dose for 0.25 hr; format: functional, organism-based; design: dose 100 mg/kg; summary of the method: as §1
Mus musculus [6] = test: Peripheral plasma levels in mice after oral administration of 100 mg/kg dose for 0.5 hr; format: functional, organism-based; design: dose 100 mg/kg; summary of the method: as §1
Mus musculus [7] = test: Peripheral plasma levels in mice after oral administration of 100 mg/kg dose for 1 hr; format: functional, organism-based; design: dose 100 mg/kg; summary of the method: as §1
Mus musculus [8] = test: Peripheral plasma levels in mice after oral administration of 100 mg/kg dose for 2 hr; format: functional, organism-based; design: dose 100 mg/kg; summary of the method: as §1
Mus musculus [9] = test: Peripheral plasma levels in mice after oral administration of 50 mg/kg dose for 1 hr; format: functional, organism-based; design: dose 50 mg/kg; summary of the method: as §1
Streptococcus [10] = test: In vitro antimicrobial activity against aerobic bacteria Streptococcus B 14; format: functional
Streptococcus [11] = test: In vitro antimicrobial activity against aerobic bacteria Streptococcus B 8; format: functional
Streptococcus [12] = test: In vitro antimicrobial activity against aerobic bacteria Streptococcus C 24; format: functional
Streptococcus [13] = test: In vitro antimicrobial activity against aerobic bacteria Streptococcus D 8043; format: functional
Streptococcus [14] = test: In vitro antimicrobial activity against aerobic bacteria Streptococcus D 9960; format: functional
Streptococcus [15] = test: In vitro antimicrobial activity against aerobic bacteria Streptococcus G Kruder; format: functional
[16] = test system: Staphylococcus epidermidis; test: In vitro antimicrobial activity against aerobic bacteria Streptococcus epi 270; format: functional
Staphylococcus aureus [17] = test: In vitro antimicrobial activity against Staphylococcus aureus X1; format: functional
Staphylococcus aureus [18] = test: In vitro antimicrobial activity against aerobic bacteria Staphylococcus aureus 513E; format: functional
Staphylococcus aureus [19] = test: In vitro antimicrobial activity against aerobic bacteria Staphylococcus aureus V140,; format: functional
Staphylococcus aureus [20] = test: In vitro antimicrobial activity against aerobic bacteria Staphylococcus aureus V41; format: functional
Staphylococcus aureus [21] = test: In vitro antimicrobial activity against aerobic bacteria Staphylococcus aureus X400; format: functional
Streptococcus pneumoniae [22] = test: In vitro antimicrobial activity against aerobic bacteria Streptococcus pneumoniae B1-438; format: functional, streptococcus pneum
Streptococcus pyogenes [23] = test: In vivo effective dose against experimental infections in rodent caused by Streptococcus pyogenes C203 when administered sc; format: functional
Streptococcus sanguinis = test: In vitro antimicrobial activity against aerobic bacteria Streptococcus sanguis MX132; format: functional
Streptococcus pneumoniae [24] = test: In vitro antimicrobial activity against Streptococcus pneumoniae; format: functional
[25] = test system: Staphylococcus epidermidis; test: In vitro antimicrobial activity against Staphylococcus epidermidis EPI1; format: functional
[26] = test system: Staphylococcus epidermidis; test: In vitro antimicrobial activity against aerobic bacteria Streptococcus epi 222; format: functional
Enterococcus faecium = test: In vitro antimicrobial activity against Streptococcus faecium X66; format: functional, streptococcus fae-cium
Streptococcus pyogenes [27] = test: In vitro antimicrobial activity against Streptococcus pyogenes C203; format: functional
Streptococcus viridans = test: In vitro antimicrobial activity against aerobic bacteria Streptococcus viridans 9943; format: functional
Streptococcus [28] = test: In vitro antimicrobial activity against aerobic bacteria Streptococcus B 5; format: functional
Staphylococcus aureus [29] = test: In vitro antimicrobial activity against aerobic bacteria Staphylococcus aureus V135; format: functional
Streptococcus [30] = test: In vitro antimicrobial activity against aerobic bacteria Streptococcus D 2041; format: functional
Streptococcus pyogenes [31] = test: In vivo effective dose against experimental infections in rodent caused by Streptococcus pyogenes C203 when administered orally; format: functional; conditions: po
Bacteroides fragilis [32] = test: In vitro antimicrobial activity against anaerobic bacteria bacteroides fragilis 111; format: functional
Bacteroides fragilis [33] = test: In vitro antimicrobial activity against anaerobic bacteria bacteroides fragilis 1877; format: functional
Bacteroides fragilis [34] = test: In vitro antimicrobial activity against anaerobic bacteria bacteroides fragilis 1936B,; format: functional
Eikenella corrodens = test: In vitro antimicrobial activity against anaerobic bacteria bacteroides corrodens 1874; format: functional
Phocaeicola vulgatus = test: In vitro antimicrobial activity against anaerobic bacteria bacteroides vulgatus 1211; format: functional
[35] = test system: Prevotella melaninogenica; test: In vitro antimicrobial activity against anaerobic bacteria bacteroides melaninogenicus 1856,; format: functional
[36] = test system: Bacteroides thetaiotaomicron; test: In vitro antimicrobial activity against anaerobic bacteria bacteroides thetaiotaomicron 1438; format: functional
Clostridioides difficile = test: In vitro antimicrobial activity against anaerobic bacteria Clostridium difficile 2994; format: functional
Clostridium perfringens = test: In vitro antimicrobial activity against anaerobic bacteria clostridium perfringens 81,; format: functional
Clostridium septicum = test: In vitro antimicrobial activity against anaerobic bacteria clostridium septicum 1128; format: functional
Fusobacterium = test: In vitro antimicrobial activity against anaerobic bacteria fusobacterium symbiosum 1470; format: functional
[37] = test system: Haemophilus parainfluenzae; test: In vitro antimicrobial activity against aerobic bacteria Haemophilus parainfluenzae 9796; format: functional
[38] = In vitro antimicrobial activity against anaerobic bacteria peptostreptococcus intermedius 1264; format: functional
[39] = test system: Peptoniphilus asaccharolyticus; test: In vitro antimicrobial activity against anaerobic bacteria peptococcus asaccharolyticus 1302; format: functional
Cutibacterium acnes = test: In vitro antimicrobial activity against anaerobic bacteria propionibacterium acnes 79; format: functional
Rattus norvegicus [40] = test: Peripheral plasma levels in rats after oral administration of 100 mg/kg dose for 0.25 hr; format: functional, organism-based; design: dose 100 mg/kg
Summary of the method: (§2)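 Rats received 100 mg/kg orally and were sampled for peripheral plasma. Concentrations were measured by Micrococcus luteus agar-diffusion microbiological assay in Antibiotic Medium 1, with zone sizes converted using the standard curve for the appropriate compound. Each value is the average of three rats per time point.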

Rattus norvegicus [41] = test: Peripheral plasma levels in rats after oral administration of 100 mg/kg dose for 0.5 hr; format: functional, organism-based; design: dose 100 mg/kg; summary of the method: as §2
Rattus norvegicus [42] = test: Peripheral plasma levels in rats after oral administration of 100 mg/kg dose for 1 hr; format: functional, organism-based; design: dose 100 mg/kg; summary of the method: as §2
Rattus norvegicus [43] = test: Peripheral plasma levels in rats after oral administration of 100 mg/kg dose for 2 hr; format: functional, organism-based; design: dose 100 mg/kg; summary of the method: as §2
Rattus norvegicus [44] = test: Peripheral plasma levels in rats after oral administration of 100 mg/kg dose for 4 hr; format: functional, organism-based; design: dose 100 mg/kg; summary of the method: as §2
Haemophilus influenzae [45] = test: In vitro antimicrobial activity against aerobic bacteria Haemophilus influenzae 465; format: functional
[46] = test system: Prevotella melaninogenica; test: In vitro antimicrobial activity against anaerobic bacteria bacteroides melaninogenicus 2736; format: functional
[47] = test system: Fusobacterium necrophorum; test: In vitro antimicrobial activity against anaerobic bacteria usobacterium necrophorum 6054A; format: functional
Collinsella aerofaciens = test: In vitro antimicrobial activity against anaerobic bacteria eubacterium aerofaciens 1235; format: functional
[48] = test system: Peptostreptococcus anaerobius; test: In vitro antimicrobial activity against anaerobic bacteria eubacterium peptostreptococcus anaerobius 1428,; format: functional

CC[C@H]1OC(=O)C[C@@H](O)[C@H](C)[C@@H](O[C@@H]2O[C@H](C)[C@@H](O)[C@H](N(C)C)[C@H]2O)[C@@H](CCN2C(=O)c3ccccc3C2=O)C[C@@H](C)C(=O)/C=C/C(C)=C/[C@@H]1CO[C@@H]1O[C@H](C)[C@@H](O)[C@@H](OC)[C@H]1OC
MIC (Haemophilus influenzae [1]): 32 µg/mL (≈ 35.4 µM)
MIC (Haemophilus influenzae [2]): 32 µg/mL (≈ 35.4 µM)
MIC (Haemophilus influenzae [3]): 32 µg/mL (≈ 35.4 µM)
Concentration (Mus musculus [4]): 0.3 µg/mL
Concentration (Mus musculus [5]): < 0.1 µg/mL
Concentration (Mus musculus [6]): < 0.1 µg/mL
Concentration (Mus musculus [7]): 2.1 µg/mL
Concentration (Mus musculus [8]): 0.9 µg/mL
Concentration (Mus musculus [9]): 0.8 µg/mL
MIC (Streptococcus [10]): 8 µg/mL (≈ 8.86 µM)
MIC (Streptococcus [11]): 8 µg/mL (≈ 8.86 µM)
MIC (Streptococcus [12]): 0.5 µg/mL (≈ 0.554 µM)
MIC (Streptococcus [13]): 4 µg/mL (≈ 4.43 µM)
MIC (Streptococcus [14]): 4 µg/mL (≈ 4.43 µM)
MIC (Streptococcus [15]; Streptococcus, read-out: MIC): 32 µg/mL (≈ 35.4 µM)
MIC [16]: > 128 µg/mL
MIC (Staphylococcus aureus [17]): 0.12 µg/mL (≈ 0.133 µM)
MIC (Staphylococcus aureus [18]): 0.25 µg/mL (≈ 0.277 µM)
MIC (Staphylococcus aureus [19]): 0.5 µg/mL (≈ 0.554 µM)
MIC (Staphylococcus aureus [20]): 0.25 µg/mL (≈ 0.277 µM)
MIC (Staphylococcus aureus [21]): 0.5 µg/mL (≈ 0.554 µM)
MIC (Streptococcus pneumoniae [22]): > 128 µg/mL
ED50 (Streptococcus pyogenes [23]): 2.7 mg/kg
MIC (Streptococcus sanguinis): 2 µg/mL (≈ 2.21 µM)
MIC (Streptococcus pneumoniae [24]): 2 µg/mL (≈ 2.21 µM)
MIC [25]: 0.12 µg/mL (≈ 0.133 µM)
MIC [26]: 0.1 µg/mL (≈ 0.111 µM)
MIC (Enterococcus faecium): 8 µg/mL (≈ 8.86 µM)
MIC (Streptococcus pyogenes [27]): 0.25 µg/mL (≈ 0.277 µM)
MIC (Streptococcus viridans): > 128 µg/mL
MIC (Streptococcus [28]): 8 µg/mL (≈ 8.86 µM)
MIC (Staphylococcus aureus [29]): 0.5 µg/mL (≈ 0.554 µM)
MIC (Streptococcus [30]): 8 µg/mL (≈ 8.86 µM)
ED50 (Streptococcus pyogenes [31]): 15 mg/kg

CC[C@H]1OC(=O)[C@H](C)[C@@H](O[C@H]2C[C@@](C)(OC)[C@@H](O)[C@H](C)O2)[C@H](C)[C@@H](O[C@@H]2O[C@H](C)C[C@H](N(C)C)[C@H]2O)[C@](C)(O)C[C@@H](C)C(=O)[C@H](C)[C@@H](O)[C@]1(C)O [ERYTHROMYCIN]
MIC (Bacteroides fragilis [32]): 1 µg/mL (≈ 1.36 µM)
MIC (Bacteroides fragilis [33]): 4 µg/mL (≈ 5.45 µM)
MIC (Bacteroides fragilis [34]): 2 µg/mL (≈ 2.73 µM)
MIC (Eikenella corrodens): 1 µg/mL (≈ 1.36 µM)
MIC (Phocaeicola vulgatus): < 0.5 µg/mL
MIC [35]: 2 µg/mL (≈ 2.73 µM)
MIC [36]: 1 µg/mL (≈ 1.36 µM)
MIC (Clostridioides difficile): < 0.5 µg/mL
MIC (Clostridium perfringens): < 0.5 µg/mL
MIC (Clostridium septicum): < 0.5 µg/mL
MIC (Fusobacterium): 2 µg/mL (≈ 2.73 µM)
MIC (Haemophilus influenzae [1]): 2 µg/mL (≈ 2.73 µM)
MIC (Haemophilus influenzae [2]): 4 µg/mL (≈ 5.45 µM)
MIC [37]: 4 µg/mL (≈ 5.45 µM)
Concentration (Mus musculus [5]): 2.5 µg ml-1 ml-1
Concentration (Mus musculus [6]): 5.6 µg ml-1 ml-1
Concentration (Mus musculus [7]): 2.7 µg ml-1 ml-1
Concentration (Mus musculus [8]): 0.7 µg ml-1 ml-1
MIC [38]: < 0.5 µg/mL
MIC [39]: 8 µg/mL (≈ 10.9 µM)
MIC (Cutibacterium acnes): < 0.5 µg/mL
Concentration (Rattus norvegicus [40]): 0.1 µg ml-1 ml-1
Concentration (Rattus norvegicus [41]): 0.1 µg ml-1 ml-1
Concentration (Rattus norvegicus [42]): 0.1 µg ml-1 ml-1
Concentration (Rattus norvegicus [43]): 0.2 µg ml-1 ml-1
Concentration (Rattus norvegicus [44]): 0.4 µg ml-1 ml-1
MIC (Streptococcus [10]): 0.12 µg/mL (≈ 0.164 µM)
MIC (Streptococcus [11]): 0.06 µg/mL (≈ 0.0818 µM)
MIC (Streptococcus [12]): 0.12 µg/mL (≈ 0.164 µM)
MIC (Streptococcus [13]): 0.06 µg/mL (≈ 0.0818 µM)
MIC (Streptococcus [14]): 2 µg/mL (≈ 2.73 µM)
MIC (Streptococcus [15]): 0.1 µg/mL (≈ 0.136 µM)
MIC (Staphylococcus aureus [18]): 0.25 µg/mL (≈ 0.341 µM)
MIC (Staphylococcus aureus [19]): 0.25 µg/mL (≈ 0.341 µM)
MIC (Streptococcus pneumoniae [22]): 6 µg/mL (≈ 8.18 µM)
MIC (Streptococcus sanguinis): 0.03 µg/mL (≈ 0.0409 µM)
MIC [26]: 0.06 µg/mL (≈ 0.0818 µM)
MIC (Streptococcus [28]): 0.06 µg/mL (≈ 0.0818 µM)
MIC (Staphylococcus aureus [29]): 0.25 µg/mL (≈ 0.341 µM)
MIC (Haemophilus influenzae [45]): 4 µg/mL (≈ 5.45 µM)
MIC [46]: 1 µg/mL (≈ 1.36 µM)
MIC [47]: 2 µg/mL (≈ 2.73 µM)
MIC (Collinsella aerofaciens): < 0.5 µg/mL
MIC (Streptococcus [30]): 1 µg/mL (≈ 1.36 µM)
MIC [48]: 1 µg/mL (≈ 1.36 µM)

Reference: ChEMBL document CHEMBL1124186, “Synthesis and evaluation of tylosin-related macrolides modified at the aldehyde function: a new series of orally effective antibiotics” (1988)
